Reference: ChEMBL document CHEMBL1255483, “Intra- and extracellular activities of dicloxacillin against Staphylococcus aureus in vivo and in vitro” (Antimicrob Agents Chemother, 2010)
Converted amounts (≈) assume the structure as drawn.

Columns and labels:
[1] = fT>MIC in Staphylococcus aureus E19977 infected NMRI mouse at 400 mg/kg administered every 12 hrs; assay type: functional
Method in brief: (§1)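 Calculated percentage of 24 h at steady state that free plasma DCX exceeds the strain MIC (microdilution, pH 7.4). Concentrations were simulated from single subcutaneous dose plasma curves in NMRI mice (S. lutea bioassay), adjusted with a square-root model of concentration-dependent free fraction from ultrafiltration. The regimen was dosed subcutaneously in mice infected intraperitoneally with 10^7.4 CFU, and peritoneal CFU were read after 24 h of therapy.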

Staphylococcus aureus [2] = experiment: Bactericidal activity against Staphylococcus aureus E19977 assessed as log reduction in bacterial count at MIC after 5 hrs by time-kill assay; assay type: functional
Method in brief: (§2)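 Broth time-kill: MSSA at 10⁶ CFU/ml exposed to a wide range of dicloxacillin concentrations. CFU counted after 5 and 24 h and expressed as change in log₁₀ CFU/ml from time zero. Multiples refer to the MIC by CLSI microdilution at pH 7.4. n = 3.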

Staphylococcus aureus [3] = experiment: Bactericidal activity against Staphylococcus aureus ATCC 25923 assessed as log reduction in bacterial count at MIC after 5 hrs by time-kill assay; assay type: functional; method in brief: as §2
Staphylococcus aureus [4] = experiment: Bactericidal activity against Staphylococcus aureus E19977 infected in human THP1 cells assessed as log reduction in bacterial count at 100 times MIC after 24 hrs by time-kill assay; assay type: functional, THP-1
Method in brief: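 Intracellular model in THP-1 macrophages: opsonized S. aureus was added at 4 bacteria per macrophage for 45 min. Non-phagocytized bacteria were removed by washing and brief PBS incubation with gentamicin (50 mg/liter). Cells were then incubated up to 24 h with a wide range of extracellular dicloxacillin concentrations. Result is change in log₁₀ CFU per mg cell protein from time zero. n = 3.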

Staphylococcus aureus [5] = experiment: Bactericidal activity against Staphylococcus aureus E19977 infected in human THP-1 cells assessed as log change in bacterial count after 24 hrs; assay type: functional
Method in brief: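 Human THP-1 macrophages were infected with opsonized S. aureus at 4 bacteria per macrophage for 45 min. Non-phagocytized bacteria were removed by washing and a brief incubation in PBS with gentamicin 50 mg/liter. Cells were then incubated up to 24 h with DCX over a wide range of extracellular concentrations. The read-out was Δlog CFU per mg cell protein versus time zero (n = 3), with sigmoidal fitting and Cstatic by interpolation.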

[6] = Cmax in NMRI mouse at 1200 mg/kg, sc; assay type: ADME, organism-based; parameters: dose 1200 mg/kg, route subcutaneous; settings: in vivo
[7] = Cmax in NMRI mouse at 300 mg/kg, sc; assay type: ADME, organism-based; parameters: dose 300 mg/kg, route subcutaneous; settings: in vivo
Method in brief: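 Single subcutaneous dicloxacillin doses were given to NMRI mice. EDTA plasma was assayed by microbiological bioassay with S. lutea ATCC 9391 (detection limit 1.5 mg/liter, linear to 100 mg/liter, CV ~5%). Cmax was obtained by noncompartmental analysis.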

[8] = Ratio of fAUC (24 hrs) in NMRI mouse at 200 mg/kg administered every 4 hrs to MIC for Staphylococcus aureus E19977; assay type: functional
Method in brief: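 Computed from modelled dosing regimens, not measured directly. Single subcutaneous doses were given to NMRI mice, and plasma was assayed by S. lutea bioassay. AUC24 came from noncompartmental analysis, with terminal exponential extrapolation to 24 h. The free fraction came from a square-root fit to ultrafiltration protein-binding data, with saturable binding included. MIC was by broth microdilution.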

[9] = Ratio of fAUC (24 hrs) in NMRI mouse at 120 mg/kg administered every 6 hrs to MIC for Staphylococcus aureus E19977; assay type: functional
Method in brief: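 Free-drug AUC24/MIC was modelled for repeated subcutaneous regimens. Single-dose NMRI plasma concentration-time curves were combined with the best-fitting square-root expression for the concentration-dependent free fraction. The result was divided by the E19977 MIC.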

[10] = Ratio of fAUC (24 hrs) in NMRI mouse at 400 mg/kg administered every 12 hrs to MIC for Staphylococcus aureus E19977; assay type: functional
Method in brief: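 Modeled free AUC over 24 h divided by the MIC, not measured directly. Single subcutaneous DCX doses were given to NMRI mice, and plasma was assayed by S. lutea bioassay. Noncompartmental analysis used trapezoidal mean points plus a fitted monoexponential extrapolated to 24 h. Free fraction came from a square-root fit to plasma ultrafiltration binding (10–400 mg/liter spike, 1 h, 37°C). The MIC was measured by broth microdilution at pH 7.4.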

[11] = Ratio of fCmax in NMRI mouse at 30 mg/kg administered every 2 hrs to MIC for Staphylococcus aureus E19977; assay type: functional
Method in brief: (§3)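 Free Cmax/MIC was modelled, not measured. Single-dose subcutaneous plasma curves from NMRI mice were projected to the multiple-dose regimens. Free fraction came from a square-root fit of unbound fraction versus total concentration. Binding was measured by ultrafiltration of mouse plasma spiked with 10–400 mg/liter and held 1 h at 37°C. MIC was for strain E19977.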

[12] = Ratio of fCmax in NMRI mouse at 400 mg/kg administered every 12 hrs to MIC for Staphylococcus aureus E19977; assay type: functional; method in brief: as §3
[13] = Ratio of fCmax in NMRI mouse at 300 mg/kg administered every 12 hrs to MIC for Staphylococcus aureus E19977; assay type: functional; method in brief: as §3
[14] = Ratio of fCmax in NMRI mouse at 120 mg/kg administered every 24 hrs to MIC for Staphylococcus aureus E19977; assay type: functional; method in brief: as §3
Mus musculus [15] = species on record: Mus musculus; experiment: Protein binding in NMRI mouse at 90 mg/l by ultrafiltration; assay type: ADME, organism-based; settings: in vivo
Method in brief: (§4)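 Plasma binding was measured by ultrafiltration. EDTA blood from healthy mice, or from NMRI mice infected intraperitoneally for 6 h with E19977, was spiked with DCX at 10–400 mg/liter, with PBS controls. Samples were held 1 h at 37°C, then centrifuged through 30-kDa filters at 3,000 × g for 8 min at 37°C. Total and filtrate drug were measured by S. lutea bioassay.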

Mus musculus [16] = species on record: Mus musculus; experiment: Protein binding in NMRI mouse infected with Staphylococcus aureus E19977 at 30 mg/l by ultrafiltration; assay type: ADME, organism-based; settings: in vivo; method in brief: as §4
Mus musculus [17] = species on record: Mus musculus; experiment: Protein binding in NMRI mouse infected with Staphylococcus aureus E19977 at 10 mg/l by ultrafiltration; assay type: ADME, organism-based; settings: in vivo; method in brief: as §4
[18] = fT>MIC in Staphylococcus aureus E19977 infected NMRI mouse at 76 mg/kg administered every 2 hrs; assay type: functional; method in brief: as §1
[19] = Ratio of fCmax in NMRI mouse at 80 mg/kg to MIC for Staphylococcus aureus E19977
[20] = fT>MIC in Staphylococcus aureus E19977 infected NMRI mouse at 340 mg/kg administered every 24 hrs
Staphylococcus aureus [21] = experiment: Antimicrobial activity against Staphylococcus aureus E19977 by broth microdilution method at pH 5.4
[22] = Ratio of fAUC (24 hrs) in NMRI mouse at 80 mg/kg administered every 3 hrs to MIC for Staphylococcus aureus E19977

For `Cc1onc(-c2c(Cl)cccc2Cl)c1C(=O)N[C@@H]1C(=O)N2[C@@H]1SC(C)(C)[C@@H]2C(=O)O` [DICLOXACILLIN], the “fT>MIC” value [1] was 35.97%, the FC (Staphylococcus aureus [2]) was under 1 and the FC (Staphylococcus aureus [3]) was under 1. It also gave an FC (Staphylococcus aureus [4]) of under 1, an Emax (Staphylococcus aureus [5]) of -1.01 deltalog10CFU/ml and a Cmax [6] of 222 µg/mL. For the same compound, the Cmax [7] was 529 µg/mL, the fAUC/MIC [8] was 616.07 h and the fAUC/MIC [9] was 175.82 h. The fAUC/MIC [10] was 644.84 h, the Ratio [11] was 6.27 and the Ratio [12] was 291.53. The Ratio [13] was 196.76, the Ratio [14] was 61.6 and the Activity (Mus musculus [15]) was 88.7%. The Activity (Mus musculus [16]) was 91.9%, the Activity (Mus musculus [17]) was 93.6% and the “fT>MIC” value [18] was 100%. The Ratio [19] was 30.64, the “fT>MIC” value [20] was 17.78% and the MIC (Staphylococcus aureus [21]) was 0.125 µg/mL (≈ 0.266 µM). For the same compound, the fAUC/MIC [22] was 168.69 h.
